Test results reported in ChEMBL document CHEMBL4130602, “Rearranged Phloroglucinol-Monoterpenoid Adducts from Callistemon rigidus” (J Nat Prod, 2018).

What follows are molecules tested on RAW264.7 (assay: Antiinflammatory activity in mouse RAW264.7 cells assessed as inhibition of LPS-induced nitric oxide production pretreated for 1 hr followed by LPS stimulation measured after 24 hrs by griess assay).
Type: functional, cell-based
Procedure, shortened: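 Compound added 1 h before lipopolysaccharide, then 24 h incubation. Culture supernatant mixed with Griess reagent, 10 min at room temperature; absorbance read at 550 nm, nitrite quantified from NaNO2 standard curve. Run in triplicate.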

IC50 [µM] | Compound
15.3 | CC[C@H](C)C(=O)c1c(O)cc(OC)c2c1O[C@@]1(C)[C@@H]2C[C@H](C(C)C)[C@H]1C=O
> 50 | COc1cc(O)c(C(=O)CC(C)C)c2c1[C@@H]1C[C@H](C(C)C)C=C[C@]1(C)O2
> 50 | COc1cc(O)c(C(=O)C(C)C)c2c1[C@H]1C[C@H](C(C)C)[C@H]3O[C@H]3[C@@]1(C)O2
> 50 | CC[C@H](C)C(=O)c1c(O)cc(OC)c2c1O[C@@]1(C)[C@@H]2C[C@H](C(C)C)[C@H]2O[C@H]21
> 50 | CC[C@H](C)C(=O)c1c(O)cc(OC)c2c1O[C@]1(C)C=C[C@@H](C(C)C)C[C@H]21
> 50 | COc1cc(O)c(C(=O)C(C)C)c2c1[C@@H]1[C@@H](C(C)C)CC=C(C)[C@@H]1O2
> 50 | COc1cc(O)c(C(=O)C(C)C)c2c1[C@H]1C[C@H](C(C)C)C=C[C@@]1(C)O2
> 50 | COc1cc(O)c(C(=O)CC(C)C)c2c1[C@H]1C[C@H](C(C)C)C=C[C@@]1(C)O2
17.7 | COc1cc(O)c(C(=O)C(C)C)c2c1[C@H]1C[C@H](C(C)C)[C@@H](C=O)[C@@]1(C)O2
21.1 | COc1ccc2c(c1)c(CC(=O)O)c(C)n2C(=O)c1ccc(Cl)cc1 [INDOMETHACIN]
